In one data set the target is T1, Glutamate racemase (Helicobacter pylori J99, UniProt Q9ZLT0).
T1 sequence (Q9ZLT0 whole entry): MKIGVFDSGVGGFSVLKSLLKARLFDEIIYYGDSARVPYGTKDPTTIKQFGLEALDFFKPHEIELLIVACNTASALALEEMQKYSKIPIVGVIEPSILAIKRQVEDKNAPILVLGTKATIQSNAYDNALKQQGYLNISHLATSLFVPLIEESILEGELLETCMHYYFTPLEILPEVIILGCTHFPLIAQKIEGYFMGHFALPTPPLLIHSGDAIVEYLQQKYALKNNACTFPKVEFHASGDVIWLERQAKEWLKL
Nature of the data set: Inhibition of Helicobacter pylori J99 glutamate racemase. The method in brief: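 The racemase was expressed from the murI gene of H. pylori J99 chromosomal DNA. IC50 was taken as the mean of duplicate determinations, using a method cited from earlier work.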

Data set [1] deals with Helicobacter pylori. Put plainly: Antibacterial activity against wild type Helicobacter pylori 055. Type of data set: functional.
Data set [2] relates to Helicobacter pylori. Put plainly: Antibacterial activity against AcrAB-TolC efflux pump-dificient Helicobacter pylori. The data set is classed as functional.
Data set [3] in a line: Intrinsic clearance in human liver microsomes at 2 uM assessed per mg of protein. Type of data set: ADME, Microsome. Particulars: read-out: CLH.
The nature of data set [4]: Intrinsic clearance in mouse liver microsomes at 2 uM assessed per mg of protein. Type of data set: ADME, Microsome. Particulars: read-out: CLH.
Data set [5] in a line: Clearance in mouse at 5 mg/kg, iv and 40 mg/kg, po. The conditions noted are these: in vivo. Type of data set: ADME, organism-based.
A short description of data set [6]: Half life in mouse at 5 mg/kg, iv and 40 mg/kg, po. Type of data set: ADME, organism-based. Particulars: in vivo.
A short description of data set [7]: Volume of distribution at steady state in mouse at 5 mg/kg, iv and 40 mg/kg, po. The data set is classed as ADME, organism-based. Particulars: in vivo, read-out: Vdss.
Data set [8] is described as follows: Plasma protein binding in mouse at 10 uM after 16 hrs by Dianorm method. The conditions noted are these: read-out: PPB (converted). The data set is classed as ADME, cell-free.
Data set [9] in a line: Dissociation constant, pKa of the compound. The data set is classed as physicochemical.
Data set [10] is described as follows: Oral bioavailability in mouse at 40 mg/kg. Type of data set: ADME, organism-based. Particulars: in vivo.
Data set [11] has as its system Helicobacter pylori. Nature of the data set: Antibacterial activity against Helicobacter pylori infected in mouse assessed as log reduction CFU at 40 mg/kg administered QID for 2 days relative to untreated control.
The test system of data set [12] is Helicobacter pylori. Nature of the data set: Ratio of MIC for wild type Helicobacter pylori 055 to MIC for AcrAB-TolC efflux pump-dificient Helicobacter pylori.
In data set [13] the test system is Helicobacter pylori. Nature of the data set: Antibacterial activity against Helicobacter pylori infected in mouse assessed as log reduction CFU at 10 mg/kg administered BID for 2 days relative to untreated control. The data set is classed as functional.
A short description of data set [14]: Inhibition of Staphylococcus aureus MurI.
Data set [15] can be described thus: Inhibition of Enterococcus faecalis MurI.
The nature of data set [16]: Inhibition of Escherichia coli MurI.
The nature of data set [17]: Plasma protein binding in mouse. The conditions noted are these: read-out: PPB (converted). Type of data set: ADME, cell-free. The method, boiled down: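 Plasma protein binding in mouse plasma used a […] compound solution in a dialysis plasma well, incubated at 37 °C for 16 h. Free fraction came from the ratio of drug in buffer to drug in buffer plus plasma wells, both quantified by LC/MS.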

The values below come from ChEMBL document CHEMBL2086265, “Design of inhibitors of Helicobacter pylori glutamate racemase as selective antibacterial agents: incorporation of imidazoles onto a core pyrazolopyrimidinedione scaffold to improve bioavailabilty” (Bioorg Med Chem Lett, 2012).

≈ marks a conversion by molar mass, not a printed value.

On to `C#CCn1c(=O)c2c(-c3cncn3C)n(Cc3ccnc4ccc(Cl)cc34)nc2n(CC2CC2)c1=O`, for which, at Glutamate racemase, the IC50 stood at 24 nM. The values for the MIC in the data set on Helicobacter pylori [1] and against Helicobacter pylori [2] were 2 µg/mL (≈ 4 µM) and 0.5 µg/mL (≈ 1 µM), respectively. In addition, the results for the microsomal CLint at 2 µM in data set [3] and in data set [4] were below 14 µL/min/mg and 18 µL/min/mg, respectively. This molecule returned a clearance in data set [5] of 20 mL/min/kg. This molecule showed a half-life in [6] of 2.1 h. In [7], the Vd amounted to 3.6 L/kg. Moreover, the fraction unbound at 16 h, 10 µM in data set [8] was 0.96. In data set [9], this molecule yielded a pKa of 7.2. In data set [10], the bioavailability worked out at 100%. The FC with Helicobacter pylori [11] came out at 1.
`Cn1cncc1-c1c2c(=O)n(C)c(=O)n(CC3CC3)c2nn1Cc1ccnc2ccc(Cl)cc12` came in with an IC50 against Glutamate racemase of 41 nM. Besides, the minimum inhibitory concentration (MIC) was found to be 2 µg/mL (≈ 4.2 µM) in the data set with Helicobacter pylori [1] and 0.25 µg/mL (≈ 0.525 µM) against Helicobacter pylori [2]. In addition, the microsomal CLint at 2 µM was below 17 µL/min/mg in data set [3] and 21 µL/min/mg in data set [4]. The molecule also gave a clearance in [5] of 14 mL/min/kg. The molecule also had a half-life in [6] of 0.7 h. Also, in [7], the Vd came to 1.2 L/kg. The fraction unbound at 16 h, 10 µM in data set [8] was above 0.969. For the same molecule, the bioavailability in data set [10] was 76%.
For `C=CCn1c(=O)c2c(-c3nc(C#N)cn3C)n(Cc3ccnc4ccc(Cl)cc34)nc2n(CC2CC2)c1=O`, on Glutamate racemase, the IC50 was determined as 250 nM. In addition, the MIC against Helicobacter pylori [1] was found to be 2 µg/mL (≈ 3.8 µM); with Helicobacter pylori [2] it was 4 µg/mL (≈ 7.59 µM). Also, the microsomal CLint at 2 µM in [3] and in data set [4] was above 100 µL/min/mg in each case. Besides, in the data set with Helicobacter pylori [12], the Ratio result is recorded as “<=2”.
`COc1c(N2CCO[C@@H](CN(C)C)C2)c(F)cc2c(=O)c(C(=O)O)cn(C3CC3)c12`: in the data set on Helicobacter pylori [13], the FC is 5.
Take `Cn1cc(C#N)cc1-c1c2c(=O)n(C)c(=O)n(CC3CC3)c2nn1Cc1ccnc2ccc(Cl)cc12`: the half-inhibitory concentration (IC50) against Glutamate racemase is 25 nM; in [14], above 400000 nM; in data set [15], above 400000 nM; in data set [16] it was above 400000 nM. Further, the MIC in the data set on Helicobacter pylori [1] turned out to be 0.5 µg/mL (≈ 1 µM); in the data set with Helicobacter pylori [2], 0.8 µg/mL (≈ 1.6 µM). Also, the microsomal CLint at 2 µM in data set [3] is 14 µL/min/mg; in [4], 50 µL/min/mg. Besides, the Ratio entry in the data set on Helicobacter pylori [12] is reported as “<=2”.
Turning to `CC(C)Cn1c(=O)n(C)c(=O)c2c(-c3ccncc3)n(Cc3cccc4ccccc34)nc21`, the 50% inhibitory concentration (IC50) in data set [14], in data set [15] and in data set [16] was above 400000 nM throughout.
As to `Cn1cc(S(C)(=O)=O)cc1-c1c2c(=O)n(C)c(=O)n(CC3CC3)c2nn1Cc1ccnc2ccc(Cl)cc12`, the IC50 at Glutamate racemase was 34 nM; in data set [14] it was above 400000 nM; in [15] it was above 400000 nM; in data set [16], above 400000 nM. Besides, in the data set with Helicobacter pylori [1], the MIC is 2 µg/mL (≈ 3.62 µM). Also, the fraction unbound in [17] was 0.03. Further, the clearance in data set [5] stood at 15 mL/min/kg. In addition, the bioavailability in data set [10] amounted to 13%.
